Active and inactive are the calls of the source. The rule behind the calls is not given here.
Columns and labels:
Raji [1] = experiment: Cell cycle arrest in human Raji cells assessed as accumulation at G0/G1 phase after 12 hrs by propidium iodide staining based flow cytometry (reference value: 38.5%); type: functional
Raji [2] = experiment: Induction of apoptosis in human Raji cells assessed as necrotic cells at 0.5 uM after 12 hrs by Annexin V-FITC/propidium iodide staining based flow cytometry relative to control; type: functional
Summary of the method: (§1)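 RAJI cells exposed to compound or control medium for 12 or 48 h were washed in PBS and resuspended in binding buffer. They were stained with FITC annexin V and PI for 15 min in the dark, and fluorescence was measured by flow cytometry.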

Raji [3] = experiment: Cell cycle arrest in human Raji cells assessed as accumulation at G0/G1 phase after 24 hrs by propidium iodide staining based flow cytometry (reference value: 38.5%); type: functional
Homo sapiens [4] = species: Homo sapiens; experiment: Inhibition of NM23-H2 binding to c-Myc G-quadruplex DNA in human Raji cells up to 4 uM after 6 hrs by ChIP-PCR method; type: cell-based
Raji [5] = experiment: Induction of apoptosis in human Raji cells assessed as late apoptotic cells at 0.5 uM after 12 hrs by Annexin V-FITC/propidium iodide staining based flow cytometry relative to control; type: functional; summary of the method: as §1
Raji [6] = experiment: Induction of apoptosis in human Raji cells assessed as necrotic cells at 1 uM after 48 hrs by Annexin V-FITC/propidium iodide staining based flow cytometry relative to control; type: functional; summary of the method: as §1
Raji [7] = experiment: Cell cycle arrest in human Raji cells assessed as accumulation at S phase after 6 hrs by propidium iodide staining based flow cytometry (reference value: 32.2%); type: functional
Raji [8] = experiment: Induction of apoptosis in human Raji cells assessed as upregulation of cleaved caspase-9 expression up to 4 uM after 12 hrs by Western blot method; type: functional, cell-based
Summary of the method: (§2)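 After compound exposure (12 h for cell-cycle and apoptosis markers), RAJI cells were lysed in 1% NP-40 buffer. Protein at 50 μg per lane was run on 3–12% SDS-PAGE and transferred to nitrocellulose. Blots were probed with primary antibodies (GAPDH as loading reference) and detected with an HRP secondary and enhanced chemiluminescence.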

Raji [9] = experiment: Induction of apoptosis in human Raji cells assessed as downregulation of CDK6 expression after 12 hrs by Western blot method; type: functional, cell-based; summary of the method: as §2
Raji [10] = experiment: Induction of apoptosis in human Raji cells assessed as early apoptotic cells at 0.5 uM after 12 hrs by Annexin V-FITC/propidium iodide staining based flow cytometry (reference value: 2.3%); type: functional; summary of the method: as §1
Homo sapiens [11] = species: Homo sapiens; experiment: Stabilization of c-Myc G-quadruplex DNA in human Raji cells assessed as downregulation of c-Myc mRNA level at 2 uM after 12 hrs by RT-PCR method relative to control; type: cell-based
Summary of the method: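 RAJI, CCRF-CEM and U266B1 grown in RPMI 1640 with 10% fetal calf serum at 37 °C, plated at 1 × 10^6 cells/well overnight, then treated 12 h with 4, 2, 1 or 0.5 μM (DMSO control). RNA (2 μg) reverse-transcribed with oligo dT18/M-MLV; c-MYC, NM23-H2 and β-actin amplified by real-time PCR, checked on 1.5% agarose.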

[12] = Drug uptake in human Raji cells at 1 uM after 6 hrs; type: ADME, cell-based
CCRF-CEM = experiment: Antiproliferative activity against human CCRF-CEM cells after 12 hrs by MTT assay; type: functional, cell-based
Summary of the method: (§3)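 RAJI, CCRF-CEM and U266B1 cells were seeded at 5 × 10^3 cells per well and exposed to compound for 12 h, with a DMSO vehicle control. MTT at 0.5 mg/mL was added for 4 h at 37 °C, then lysis solution overnight at 37 °C, and A570 was read. Assays were run in triplicate. IC50 was taken from the percentage survival relative to the negative control.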

Raji [13] = experiment: Induction of apoptosis in human Raji cells assessed as early apoptotic cells at 1 uM after 12 hrs by Annexin V-FITC/propidium iodide staining based flow cytometry (reference value: 2.3%); type: functional; summary of the method: as §1
U-266 = experiment: Antiproliferative activity against human U266B1 cells after 12 hrs by MTT assay; type: functional, cell-based; conditions: U-266, 12 h; summary of the method: as §3
[14] = Stabilization of c-Myc Pu27 G-quadruplex DNA (unknown origin) assessed as induction of parallel G-quadruplex formation in presence of K+ ions by CD spectroscopic analysis
Summary of the method: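 CD spectra: Pu27 at 5 μM in 10 mM Tris-HCl pH 7.4 without or with 100 mM KCl, annealed 95 °C 5 min, slow-cooled, kept at 4 °C overnight, with ligand. Scanned 230–400 in a 4 mm quartz cuvette, 1 nm bandwidth and step, 0.5 s/point; buffer baseline subtracted.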

Raji [15] = experiment: Antitumor activity against human Raji cells xenografted in NOD/SCID nude mouse assessed as reduction in tumor volume at 15 mg/kg, ip administered once daily for 2 weeks relative to control; type: functional
Summary of the method: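 NOD/SCID mice were implanted subcutaneously in the underarm with RAJI cells (5 × 10^6 per 100 μL of RPMI 1640 with 10% serum). Tumours reached […] after 1 week, and mice were then randomised. […] Tumour volume was recorded daily and tumour weight at the end.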

Raji [16] = experiment: Induction of apoptosis in human Raji cells assessed as early apoptotic cells at 1 uM after 48 hrs by Annexin V-FITC/propidium iodide staining based flow cytometry (reference value: 1.8%); type: functional; summary of the method: as §1
[17] = Stabilization of 5'-FAM/3'-TAMRA labeled c-Myc Pu22 G-quadruplex DNA (unknown origin) assessed as change in melting temperature at 2 uM by FRET assay
Summary of the method: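 FRET melting of FAM/TAMRA-labelled FPu22T (0.2 μM) in 10 mM Tris-HCl pH 7.4 with 2 mM KCl, ligand 2 μM, in a real-time PCR machine. Excitation 470 nm, emission 530 nm, read every 1 °C from 37 to 99 °C after 30 s hold at each step; ΔTm versus probe alone.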

- Drug uptake [12]: Active
- IC50 (CCRF-CEM): 18.1 µM
- Activity [14]: Dose-dependent effect
- ΔTm [17]: 26.6 °C
Compound: CN(C)CCCNc1c2ccccc2nc2c1oc1ccc(OCC3CCN(C)CC3)cc12
- Activity (Raji [1]): 60.2%
- Activity (Raji [2]): 0%
- Activity (Raji [3]): 56.3%
- Activity (Homo sapiens [4]): Active
- Activity (Raji [5]): 0.2%
- Activity (Raji [6]): 0%
- Activity (Raji [7]): 18.1%
- Activity (Raji [8]): Active
- Activity (Raji [9]): Dose-dependent effect
- Activity (Raji [10]): 4.6%
- Activity (Homo sapiens [11]): > 80%
- Activity (Raji [13]): 18.9%
- IC50 (U-266): 23 µM
- T/C (Raji [15]): 33.3%
- Activity (Raji [16]): 52.9%
